According to PMC12413468 (Communications Biology, 2025):

Assays:
[1] = test system: Cavin1 Tyr156 phosphorylation in HDMEC; assay: Cavin1 Tyr156 phosphorylation, immunoblot in HDMEC; type: cell-based, human; conditions: WNK1 siRNA 72 h or WNK463 1 µM 18 h
Summary of the method: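 HDMEC were grown in MCDB 131 with 10% FBS, 10 mM L-glutamine, 10 ng/ml EGF, 1 ug/mL hydrocortisone and penicillin/streptomycin, at 37 °C and 5% CO2. Lysates were made directly in SDS/β-mercaptoethanol sample buffer and immunoblotted for phospho-Cavin1 Tyr156 and total Cavin1. Data are means ± SEM; unpaired two-tailed t-test.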

[2] = test system: phospho-SPAK Ser373/phospho-OSR1 Ser325 in HDMEC; assay: phospho-SPAK/phospho-OSR1 immunoblot in HDMEC; type: cell-based, human; conditions: WNK463 1 µM 18 h, unlike OSR1
Summary of the method: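 Endothelial cells (HDMEC) were kept in MCDB 131 with 10% FBS, 10 mM L-glutamine, 10 ng/ml EGF, 1 ug/mL hydrocortisone and antibiotics, at 37 °C and 5% CO2. Pan-WNK inhibitor was given at 1 µM for 18 h. Cells were harvested in SDS/DTT/β-mercaptoethanol sample buffer, then immunoblotted with an antibody recognising phospho-SPAK Ser373/phospho-OSR1 Ser325. Results are means ± SEM, compared by unpaired two-tailed t-test.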

[3] = test system: A549 cells stably expressing TSC22D1-mNeonGreen; assay: TSC22D1-mNeonGreen localization, A549 cells; type: cell-based, human; conditions: A549, WNK463 1 µM, 24 h
Summary of the method: (§1)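 Stable lines came from a lentiviral vector carrying long-isoform TSC22D1 with a C-terminal mNeonGreen tag, transfected with Lipofectamine 3000. Cells were puromycin-selected and sorted by flow cytometry. Pan-WNK inhibitor was applied at 1 µM for 24 h. Cells on coverslips were fixed (4% PFA, 15 min, RT), permeabilised (0.1% Triton X-100, 4.5 min), blocked with 10% goat serum, stained with antibodies and Alexa secondaries (1:500), mounted with DAPI and imaged by confocal microscopy. In A549, endogenous OSR1 was co-stained.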

[4] = test system: HEK293T cells stably expressing TSC22D1-mNeonGreen; assay: TSC22D1-mNeonGreen localization, HEK293T cells; type: cell-based, human; conditions: WNK463 1 µM, 24 h, confocal microscopy, n=1
Summary of the method: as §1

[5] = test system: TSC22D family mRNA in HDMEC; assay: qPCR of TSC22D family members in HDMEC; type: cell-based, human; conditions: 1 µM WNK463, 14 hours, two replicates
[6] = test system: 3xFLAG-OSR1 / endogenous TSC22D1; type: binding, human; conditions: HEK293T cells, 50 µM CCT blocking peptide, n = 3
Summary of the method: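 HEK293T cells were grown in DMEM with 10% FBS and expressed 3xFLAG-OSR1. Endogenous TSC22D1 was co-immunoprecipitated and detected by immunoblot. Three independent experiments.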

CC(C)(C)NC(=O)c1cncn1C1CCN(c2ccc(-c3nnc(C(F)(F)F)o3)cn2)CC1 [WNK463]
total Cavin1 protein amount [1]: little change | phosphorylation of SPAK [2]: resistant | TSC22D1 puncta ([3]; confocal microscopy, n = 3): induced TSC22D1 puncta | localization of endogenous OSR1 ([3]; immunofluorescence): colocalized in puncta with tagged TSC22D1 | TSC22D1 puncta [4]: induced TSC22D1 puncta | mRNA amounts of TSC22D family members [5]: altered mRNA amounts of TSC22D family members

NH3^+-SAGRRFIVSPVPE-COO^− [SAGRRFIVSPVPE (WT)]
association of endogenous TSC22D1 with 3xFLAG-OSR1 [6]: prevented their association
